Assay results from ChEMBL document CHEMBL4376891, “Benzenesulfonamide Derivatives as Calcium/Calmodulin-Dependent Protein Kinase Inhibitors and Antiviral Agents against Dengue and Zika Virus Infections” (J Med Chem, 2020).
Calls of active or inactive are those of the source. The rule behind the calls is not given here.

Columns and labels:
Zika virus [1] = experiment: Antiviral activity against Zika virus infected in human BE(2)-C cells transfected with shLacZ assessed as NS3 protein expression at 6.25 uM incubated for 48 hrs by Western blot analysis (reference value: 100%); assay type: functional
dengue virus type 2 [2] = experiment: Antiviral activity against Dengue virus 2 infected in human BE(2)-C cells assessed as reduction in NS3 protein expression at 3.125 to 6.25 uM treated during 3 to 24 hrs post infection by Western blot analysis; assay type: functional, organism-based
Procedure, shortened: (§1)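 Time-of-addition design: BE(2)C cells were infected with DENV-2 or ZIKV at MOI 1. Compound at 3.125 or 6.25 μM was present either during adsorption (0–3 hpi) or afterward (3–24 hpi). Viral protein was immunoblotted against actin, with the ratio as % of the solvent control.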

Zika virus [3] = experiment: Antiviral activity against Zika virus infected in human BE(2)-C cells assessed as NS3 protein expression at 3.125 uM treated during 3 to 24 hrs post infection by Western blot analysis (reference value: 100%); assay type: functional; procedure, shortened: as §1
Zika virus [4] = experiment: Antiviral activity against Zika virus infected in human BE(2)-C cells assessed as reduction in viral entry at 3.125 to 6.25 uM incubated for 90 mins by plaque-forming assay; assay type: functional, organism-based
Procedure, shortened: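 Virus entry: BE(2)C cells were incubated with DENV-2 or ZIKV for 90 min at 4 °C and washed cold. Cells were then treated with 3.125 or 6.25 μM compound at 37 °C for 1 h. Non-internalized virus was inactivated with 0.1 M glycine, pH 3, for 5 min. Cells were lysed by needle passage, and internalized virus was titrated by plaque assay. Mean ± SD, n = 3.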

dengue virus type 2 [5] = experiment: Antiviral activity against Dengue virus 2 infected in human BE(2)-C cells assessed as NS3 protein expression at 1.56 uM incubated for 48 hrs by Western blot analysis (reference value: 100%); assay type: functional
Procedure, shortened: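 BE(2)C neuroblastoma cells in RPMI 1640 with 10% FBS were infected with DENV-2 PL046 at MOI 0.1 for 48 h, without or with compound at increasing concentrations. NS3 was immunoblotted with actin as loading control. The NS3:actin densitometry ratio was expressed as % of the DMSO control. Mean ± SD of 3 independent experiments.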

Zika virus [6] = experiment: Antiviral activity against Zika virus infected in Stat1-/- mouse assessed as improvement in overall mouse survival at 4 to 8 mg/kg, po dosed 8 hrs after infection and ending at day 6 after infection (8 hrs delay) relative to control; assay type: functional, organism-based
Procedure, shortened: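 Stat1-/- mice, 6 weeks old, infected sc in the footpad with 5x10⁴ PFU of ZIKV PRVABC59. Oral dosing at 4 or 8 mg/kg/day, or PBS, started 8 h post-infection and ran daily up to day 6; n = 5. Survival was monitored for 12 d, with T50 by log-rank test.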

Zika virus [7] = experiment: Antiviral activity against Zika virus infected in human HMC3 cells assessed as reduction in viral progeny production at 1.56 to 12.5 uM incubated for 48 hrs by Virus titer assay; assay type: functional, organism-based
Procedure, shortened: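 HMC3 microglia were grown in MEM with 10% FBS and infected with ZIKV PRVABC59 (MOI 0.1) for 48 h at the specified concentrations. Viral protein was read by immunofluorescence with Hoechst nuclear stain. Infectious progeny was titred by plaque assay on Vero cells (log PFU/mL). DMSO served as the solvent control.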

Zika virus [8] = experiment: Antiviral activity against Zika virus infected in human BE(2)-C cells assessed as NS3 protein expression at 12.5 uM incubated for 48 hrs by Western blot analysis (reference value: 100%); assay type: functional
Procedure, shortened: (§2)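 BE(2)C cells were infected with ZIKV PRVABC59 at MOI 0.1 for 48 h, with or without compound at increasing concentrations. Viral protein was immunoblotted with actin as loading control. The band-density ratio was given as % of the solvent control. Mean ± SD, 3 independent experiments.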

dengue virus type 2 [9] = experiment: Antiviral activity against Dengue virus 2 infected in human HMC3 cells assessed as reduction in NS3 protein expression at 1.56 to 12.5 uM incubated for 24 hrs by immunofluorescence microscopy; assay type: functional, organism-based
dengue virus type 2 [10] = experiment: Antiviral activity against DENV-2 NGC-N infected in Stat1-/- mouse assessed as overall mouse survival at 4 mg/kg, po dosed immediately following viral infection followed by daily dosing for 6 days (reference value: 0%); assay type: functional; details: 144 h
Zika virus [11] = experiment: Antiviral activity against Zika virus infected in human HMC3 cells assessed as reduction in NS3 protein expression at 1.56 to 12.5 uM incubated for 24 hrs by immunofluorescence microscopy; assay type: functional, organism-based
dengue virus type 2 [12] = experiment: Antiviral activity against eGFP-fused Dengue virus 2 infected in human BE(2)-C cells assessed as viral infection level by measuring intensity of eGFP emission from infected cells at 1.56 uM incubated for 24 hrs relative to control; assay type: functional
Procedure, shortened: (§3)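 BE(2)C cells, in RPMI 1640 with 10% FBS, were infected with DENV-2-eGFP reporter virus (MOI 1) for 24 h with or without compound, using DMSO as solvent control. Cells were fixed in 4% paraformaldehyde and stained with Hoechst, then imaged by high-content analysis. eGFP intensity per cell number is given as % of solvent control. Values are means of 3 experiments.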

dengue virus type 2 [13] = experiment: Antiviral activity against eGFP-fused Dengue virus 2 infected in human BE(2)-C cells assessed as viral infection level by measuring intensity of eGFP emission from infected cells at 3.13 uM incubated for 24 hrs relative to control; assay type: functional; procedure, shortened: as §3
dengue virus type 2 [14] = experiment: Antiviral activity against Dengue virus 2 infected in human BE(2)-C cells assessed as NS3 protein expression at 3.125 uM treated during 3 to 24 hrs post infection by Western blot analysis (reference value: 100%); assay type: functional; procedure, shortened: as §1
dengue virus type 2 [15] = experiment: Antiviral activity against fluorescently labeled Dengue virus 2 infected in human BE(2)-C cells at 3.125 uM by confocal microscopy; assay type: functional, organism-based
Procedure, shortened: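 DENV-2 or ZIKV was concentrated and labeled with atto-647N dye. BE(2)C cells were pretreated with solvent or 3.125 µM, then incubated at 37 °C with labeled DENV-2 for 30 min or ZIKV for 60 min. Cells were fixed in 4% paraformaldehyde, membranes stained with WGA-488, and intracellular virus signal imaged by confocal microscopy.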

Zika virus [16] = experiment: Antiviral activity against Zika virus infected in human BE(2)-C cells assessed as NS3 protein expression at 3.125 uM incubated for 48 hrs by Western blot analysis (reference value: 100%); assay type: functional; procedure, shortened: as §2
Sindbis virus = experiment: Antiviral activity of eGFP-fused Sindbis virus infected in human HMC3 cells at 0.781 to 12.5 uM incubated for 24 hrs by immunofluorescence microscopy; assay type: functional, organism-based
dengue virus type 2 [17] = experiment: Antiviral activity against DENV-2 NGC-N infected in Stat1-/- mouse assessed as time delay in mouse mortality at 2 mg/kg/day, po dosed immediately following viral infection followed by daily dosing for 6 days (reference value: 9 days); assay type: functional
Zika virus [18] = experiment: Antiviral activity against Zika virus infected in Stat1-/- mouse assessed as time delay in virus-induced mouse mortality at 8 mg/kg/day, po dosed immediately following viral infection followed by daily dosing for 6 days (reference value: 13 days); assay type: functional
dengue virus type 2 [19] = experiment: Antiviral activity against DENV-2 NGC-N infected in Stat1-/- mouse assessed as effect on overall mouse survival at 2 to 8 mg/kg/day, po dosed immediately following viral infection followed by daily dosing for 6 days; assay type: functional, organism-based
Zika virus [20] = experiment: Antiviral activity against Zika virus infected in human BE(2)-C cells transfected with shCaMKIIalpha assessed as NS3 protein expression at 6.25 uM incubated for 48 hrs by Western blot analysis (reference value: 100%); assay type: functional

Q: How did the Activity (Zika virus [1]) turn out when `COc1ccc(S(=O)(=O)N(CCCC(=O)C2CCCCCC2)c2ccccc2)cc1` was run?
A: 25.9%

Q: What about the Activity (dengue virus type 2 [2]) of the same compound?
A: inactive

Q: What about the Activity (Zika virus [3]) of the same compound?
A: 97.2%

Q: And the Activity (Zika virus [4])?
A: Dose-dependent effect

Q: And the Activity (dengue virus type 2 [5])?
A: 75.2%

Q: What about the Activity (Zika virus [6]) of the same compound?
A: inactive

Q: What about the Activity (Zika virus [7]) of the same compound?
A: Active

Q: And the Activity (Zika virus [8])?
A: 0.1%

Q: What about the Activity (dengue virus type 2 [9]) of the same compound?
A: Active

Q: What about the survival at 4 mg/kg (dengue virus type 2 [10]) of the same compound?
A: 60%

Q: What about the Activity (Zika virus [11]) of the same compound?
A: Active

Q: What about the Activity (dengue virus type 2 [12]) of the same compound?
A: 31.8%

Q: What about the Activity (dengue virus type 2 [13]) of the same compound?
A: 9.6%

Q: And the Activity (dengue virus type 2 [14])?
A: 78.3%

Q: What about the Activity (dengue virus type 2 [15]) of the same compound?
A: Active

Q: And the Activity (Zika virus [16])?
A: 49.7%

Q: What about the Activity (Sindbis virus) of the same compound?
A: Active

Q: And the Time (dengue virus type 2 [17])?
A: 15 days

Q: And the Time (Zika virus [18])?
A: 18 days

Q: What about the Activity (dengue virus type 2 [19]) of the same compound?
A: inactive

Q: What about the Activity (Zika virus [20]) of the same compound?
A: 89.1%
